According to ChEMBL document CHEMBL1144884, “Synthesis, activity, and molecular modeling studies of novel human aldose reductase inhibitors based on a marine natural product” (J Med Chem, 2003):

Key:
[1] = Inhibitory activity on sorbital accumulation in human retinal cells was determined; type: functional, cell-based
Procedure, shortened: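 ARPE-19 human retinal cells grown in MEM with 0.5% fetal calf serum plus 50 mM glucose. Compounds added in DMSO, then 16 h at 37 °C under 5% CO2. Cells lysed with 8% perchloric acid and neutralised with KOH. Sorbitol measured by colorimetric kit. IC50 taken as the concentration halving sorbitol accumulation; mean of three experiments.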

[2] = target: T1, Aldo-keto reductase family 1 member B1 (Homo sapiens, UniProt P15121); assay: In vitro inhibition of recombinant human aldose reductase (ALR2)
Procedure, shortened: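 Recombinant human ALR2 expressed in baculovirus-infected Sf9 cells, purified by dye-affinity chromatography. Assay at 37 °C: 100 mM sodium phosphate pH 6.2, 400 mM ammonium sulfate, 5 mU/mL enzyme, 0.1 mM NADPH. DMSO-dissolved compound preincubated 5 min, then 10 mM glyceraldehyde added; A340 decrease followed 6 min.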

[3] = target: T1, Aldo-keto reductase family 1 member B1; assay: (§1) In vitro inhibitory activity against recombinant human aldose reductase (ALR2) was determined
Procedure, shortened: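 Recombinant hALR2 expressed in baculovirus-infected Sf9 cells, purified by affinity chromatography. Run at 37 °C in 100 mM sodium phosphate pH 6.2, 400 mM ammonium sulfate, 5 mU/mL enzyme, 0.1 mM NADPH. Compounds in DMSO preincubated 5 min. Started with 10 mM glyceraldehyde; A340 decrease read over 6 min.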

[4] = target: T1, Aldo-keto reductase family 1 member B1; assay: as §1; remark: listed apart in the source

SMILES | IC50 [1] | inhibition [2] | IC50 [4] | other results
COc1ccc2c(C(=S)N(C)CC(=O)O)cccc2c1C(F)(F)F [TOLRESTAT] | 0.02 µM | – | – | –
COc1c(Br)cc(Br)cc1Oc1c(Br)c(Br)c(Br)c(Br)c1OC | – | 0% | – | –
Oc1c(Br)cc(Br)cc1Oc1c(O)c(Br)c(Br)c(Br)c1Br | 3 µM | – | – | IC50 [3]: 6.4 µM
COc1cc(Br)c(Br)cc1Oc1cc(Br)c(Br)cc1OC | – | 0% | – | –
Oc1c(Br)cc(Oc2cc(Br)c(Br)c(Br)c2O)c(O)c1Br | 8 µM | – | 4.4 µM | –
COc1c(Nc2cc(Br)c(Br)c(Br)c2OC)cc(Br)c(Br)c1Br | – | 0% | – | –
Oc1ccc(Br)cc1Oc1cc(Br)ccc1O | – | 32% | – | –
Nc1c(Oc2cc(Br)c(Br)c(Br)c2O)cc(Br)c(Br)c1Br | 6 µM | – | 8.9 µM | –
COC(=O)COc1c(Br)cc(Br)cc1Oc1c(Br)c(Br)c(Br)c(Br)c1OCC(=O)OC | – | 0% | – | –
O=C(O)COc1c(Br)cc(Br)cc1Oc1c(Br)c(Br)c(Br)c(Br)c1OCC(=O)O | – | – | 25 µM | –
COc1c(Br)c(Br)c(Br)c(Br)c1Oc1cc(O)cc(Br)c1O | – | 0% | – | –
Oc1c(Oc2cc(Br)c(Br)c(Br)c2O)cc(F)c(Br)c1Br | 11 µM | – | 3.2 µM | –
Oc1c(Nc2cc(Br)c(Br)c(Br)c2O)cc(Br)c(Br)c1Br | – | 18% | – | –
O=C1NC(=O)[C@@]2(CCOc3ccc(F)cc32)N1 [SORBINIL] | 4 µM | – | – | –
Oc1c(Oc2cc(Cl)c(Cl)c(Cl)c2O)cc(Cl)c(Cl)c1Cl | 0.24 µM | – | 3.2 µM | –
Oc1c(Oc2c(O)c(Br)c(Br)c(Br)c2Br)cc(Br)c(Br)c1Br | 7 µM | – | 5.5 µM | –
Oc1c(Oc2cc(Br)c(Br)c(Br)c2O)cc(Br)c(Br)c1Br | 1 µM | – | 5.7 µM | –
Oc1cc(Br)c(Br)c(Br)c1Oc1cc(Br)cc(Br)c1O | – | 0% | – | –
CC(=O)Oc1c(Br)cc(Br)cc1Oc1c(Br)c(Br)c(Br)c(Br)c1OC(C)=O | – | 0% | – | –
COc1cc(Br)c(Br)c(Br)c1Oc1cc(Br)cc(Br)c1OC | – | 0% | – | –
Oc1cc(Br)c(O)c(Oc2c(O)c(Br)c(Br)c(Br)c2Br)c1 | – | 38% | – | –
Oc1c(Br)cc(Br)cc1Oc1c(Br)cc(Br)c(Br)c1O | – | 25% | – | –
Oc1cc(Br)c(Br)cc1Oc1cc(Br)c(Br)cc1O | – | 46% | – | –
